According to ChEMBL document CHEMBL1136005 (J Med Chem, 2002):
pIC50: −log10 of the molar value. Values belong to the compound of their own block, whether it stands above or below them.

Experiments:
[1] = target: Platelet-derived growth factor receptor (Homo sapiens, UniProt P09619+P16234); assay: Concentration required for 50% inhibition against autophosphorylation of Platelet-derived growth factor receptor beta in intact cells using a two site ELISA; assay type: cell-based
[2] = Plasma concentration was determined after 1 hr at a dose 30 mg/kg administered orally to rat-8; assay type: ADME, organism-based; set-up: dose 30 mg/kg, route oral; conditions: po
Summary of the method: (§1)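 Sprague-Dawley rats, n=2 per compound, dosed orally at 30 mg/kg. Plasma drug concentration measured 1 and 8 h after dosing.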

[3] = Plasma concentration was determined after 8 hr at a dose 30 mg/kg administered orally to rat-7; assay type: ADME, organism-based; set-up: dose 30 mg/kg, route oral; conditions: po; summary of the method: as §1
[4] = Plasma concentration was determined after 1 hr at a dose 30 mg/kg administered orally to rat-7; assay type: ADME, organism-based; set-up: dose 30 mg/kg, route oral; conditions: po; summary of the method: as §1
[5] = Plasma concentration was determined after 8 hr at a dose 30 mg/kg administered orally to rat-8; assay type: ADME, organism-based; set-up: dose 30 mg/kg, route oral; conditions: po; summary of the method: as §1
[6] = target: Protein kinase C (PKC); assay: Inhibition of Protein kinase C; assay type: protein assay
Summary of the method: (§2)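 Substrate phosphorylation measured in an in vitro assay with purified enzyme; IC50 values in µmol/L.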

[7] = target: Fibroblast growth factor receptor (Homo sapiens, UniProt P22607+P11362+P22455+P21802); assay: Inhibition of Fibroblast growth factor receptor autophosphorylation; assay type: protein assay
[8] = target: Macrophage colony-stimulating factor 1 receptor (Homo sapiens, UniProt P07333); assay: Inhibition of Colony stimulating factor 1 receptor (CSF-1R) autophosphorylation
Sequence of Macrophage colony-stimulating factor 1 receptor (P07333 whole entry): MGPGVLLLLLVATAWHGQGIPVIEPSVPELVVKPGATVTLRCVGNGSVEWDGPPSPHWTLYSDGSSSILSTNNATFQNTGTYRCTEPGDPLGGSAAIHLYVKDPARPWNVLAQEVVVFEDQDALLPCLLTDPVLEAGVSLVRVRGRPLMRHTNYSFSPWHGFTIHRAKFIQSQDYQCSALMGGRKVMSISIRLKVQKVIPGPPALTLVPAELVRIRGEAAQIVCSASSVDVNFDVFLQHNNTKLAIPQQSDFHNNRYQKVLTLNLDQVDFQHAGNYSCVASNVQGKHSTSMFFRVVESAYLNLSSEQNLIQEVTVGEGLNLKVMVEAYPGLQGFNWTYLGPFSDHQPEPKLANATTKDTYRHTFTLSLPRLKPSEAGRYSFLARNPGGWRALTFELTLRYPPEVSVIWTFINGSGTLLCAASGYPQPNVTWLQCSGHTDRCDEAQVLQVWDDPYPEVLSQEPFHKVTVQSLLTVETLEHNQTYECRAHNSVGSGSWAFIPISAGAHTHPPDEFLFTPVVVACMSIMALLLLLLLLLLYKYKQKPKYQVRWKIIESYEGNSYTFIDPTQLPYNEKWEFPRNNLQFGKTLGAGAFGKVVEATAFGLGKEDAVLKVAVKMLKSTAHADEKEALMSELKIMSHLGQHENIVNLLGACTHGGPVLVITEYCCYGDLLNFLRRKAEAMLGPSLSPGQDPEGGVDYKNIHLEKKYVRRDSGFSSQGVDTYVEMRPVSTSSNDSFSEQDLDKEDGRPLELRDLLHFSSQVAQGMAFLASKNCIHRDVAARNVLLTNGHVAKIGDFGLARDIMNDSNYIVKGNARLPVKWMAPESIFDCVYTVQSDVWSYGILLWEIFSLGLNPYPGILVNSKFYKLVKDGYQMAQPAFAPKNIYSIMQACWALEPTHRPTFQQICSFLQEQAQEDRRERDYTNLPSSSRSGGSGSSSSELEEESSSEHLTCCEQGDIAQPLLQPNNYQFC

[9] = target: Mast/stem cell growth factor receptor Kit (Homo sapiens, UniProt P10721); assay: Inhibition of Mast/stem cell growth factor receptor (c-kit) autophosphorylation
Sequence of Mast/stem cell growth factor receptor Kit (P10721 whole entry): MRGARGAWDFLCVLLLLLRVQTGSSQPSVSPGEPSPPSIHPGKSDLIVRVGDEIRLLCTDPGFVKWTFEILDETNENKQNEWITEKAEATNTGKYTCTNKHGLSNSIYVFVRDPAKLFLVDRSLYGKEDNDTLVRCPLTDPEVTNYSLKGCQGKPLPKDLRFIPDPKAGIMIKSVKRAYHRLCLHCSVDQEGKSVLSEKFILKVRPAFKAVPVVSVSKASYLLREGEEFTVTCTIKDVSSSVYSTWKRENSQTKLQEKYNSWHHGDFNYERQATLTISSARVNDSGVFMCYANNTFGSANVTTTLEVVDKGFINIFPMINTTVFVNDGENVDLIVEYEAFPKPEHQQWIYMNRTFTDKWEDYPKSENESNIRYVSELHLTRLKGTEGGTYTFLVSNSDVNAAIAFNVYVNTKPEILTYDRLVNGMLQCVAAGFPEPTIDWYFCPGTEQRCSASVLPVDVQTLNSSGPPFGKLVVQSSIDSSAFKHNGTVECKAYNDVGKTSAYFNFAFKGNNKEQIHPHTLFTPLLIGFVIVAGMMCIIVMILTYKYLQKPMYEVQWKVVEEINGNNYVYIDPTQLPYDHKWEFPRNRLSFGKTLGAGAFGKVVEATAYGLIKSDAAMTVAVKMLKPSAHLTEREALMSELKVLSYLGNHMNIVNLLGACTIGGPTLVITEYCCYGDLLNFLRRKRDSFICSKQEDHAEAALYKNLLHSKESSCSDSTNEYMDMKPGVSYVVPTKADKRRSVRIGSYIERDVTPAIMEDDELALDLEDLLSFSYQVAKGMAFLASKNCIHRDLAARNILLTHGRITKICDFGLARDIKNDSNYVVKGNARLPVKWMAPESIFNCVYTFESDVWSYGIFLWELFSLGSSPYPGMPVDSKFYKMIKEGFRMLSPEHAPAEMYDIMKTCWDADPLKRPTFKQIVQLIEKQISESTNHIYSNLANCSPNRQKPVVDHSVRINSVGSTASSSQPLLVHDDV

[10] = target: T1, Dual specificity mitogen-activated protein kinase kinase 3 (Homo sapiens, UniProt P46734); assay: Inhibition of Mitogen activated protein kinase kinase 3; summary of the method: as §2
T1 sequence (P46734 whole entry): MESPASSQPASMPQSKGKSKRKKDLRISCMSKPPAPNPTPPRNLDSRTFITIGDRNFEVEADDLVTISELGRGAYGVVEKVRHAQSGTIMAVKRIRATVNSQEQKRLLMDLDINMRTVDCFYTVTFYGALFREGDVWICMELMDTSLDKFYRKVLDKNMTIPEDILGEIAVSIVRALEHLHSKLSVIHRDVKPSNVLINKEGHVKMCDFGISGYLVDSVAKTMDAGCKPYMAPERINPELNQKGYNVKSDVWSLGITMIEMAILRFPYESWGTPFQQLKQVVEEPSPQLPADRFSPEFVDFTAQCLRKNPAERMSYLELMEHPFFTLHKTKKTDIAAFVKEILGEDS

[11] = target: Proto-oncogene tyrosine-protein kinase Src (Homo sapiens, UniProt P12931); assay: Inhibition of Src protein tyrosine kinase; summary of the method: as §2
Sequence of Proto-oncogene tyrosine-protein kinase Src (P12931 2-536 limits assumed): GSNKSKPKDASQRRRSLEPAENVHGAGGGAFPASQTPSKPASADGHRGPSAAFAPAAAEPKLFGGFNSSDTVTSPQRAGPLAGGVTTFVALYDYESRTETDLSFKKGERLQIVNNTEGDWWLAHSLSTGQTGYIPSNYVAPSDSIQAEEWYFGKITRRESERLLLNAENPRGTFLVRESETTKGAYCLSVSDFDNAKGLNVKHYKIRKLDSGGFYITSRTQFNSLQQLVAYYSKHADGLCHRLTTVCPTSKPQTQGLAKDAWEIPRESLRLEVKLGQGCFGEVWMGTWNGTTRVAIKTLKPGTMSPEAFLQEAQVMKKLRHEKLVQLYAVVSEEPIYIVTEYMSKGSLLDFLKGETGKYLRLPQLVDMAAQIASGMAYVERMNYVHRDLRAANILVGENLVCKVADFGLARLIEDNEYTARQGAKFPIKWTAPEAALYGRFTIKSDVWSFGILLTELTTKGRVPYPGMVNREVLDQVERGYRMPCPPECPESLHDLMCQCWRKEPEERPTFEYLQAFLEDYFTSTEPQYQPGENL

[12] = target: Mitogen-activated protein kinase 8 (Homo sapiens, UniProt P45983); assay: Inhibition of c-Jun N-terminal kinase (Jnk); summary of the method: as §2
Sequence of Mitogen-activated protein kinase 8 (P45983 whole entry): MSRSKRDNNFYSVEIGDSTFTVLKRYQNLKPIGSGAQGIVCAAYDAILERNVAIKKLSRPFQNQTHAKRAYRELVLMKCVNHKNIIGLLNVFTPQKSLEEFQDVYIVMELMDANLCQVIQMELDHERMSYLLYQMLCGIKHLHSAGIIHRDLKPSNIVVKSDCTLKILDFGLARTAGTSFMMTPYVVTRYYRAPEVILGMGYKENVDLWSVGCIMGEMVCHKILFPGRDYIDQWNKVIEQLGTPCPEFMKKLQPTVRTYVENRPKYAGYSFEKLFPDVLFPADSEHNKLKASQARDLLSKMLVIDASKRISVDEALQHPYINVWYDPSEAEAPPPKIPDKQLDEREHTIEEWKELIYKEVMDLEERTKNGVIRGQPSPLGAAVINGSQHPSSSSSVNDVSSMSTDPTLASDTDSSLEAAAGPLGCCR

[13] = Plasma concentration was determined after 1 hr at a dose 30 mg/kg administered orally to rat-4; assay type: ADME, organism-based; set-up: dose 30 mg/kg, route oral; conditions: po; summary of the method: as §1
[14] = target: cAMP-dependent protein kinase (PKA) (Homo sapiens, UniProt P22694+P17612+P22612); assay: Inhibition of Protein kinase A (PKA); assay type: protein assay; summary of the method: as §2
[15] = target: MAP kinase p38 (Homo sapiens, UniProt O15264+Q15759+Q16539+P53778); assay: Inhibition of Mitogen-activated protein kinase p38; assay type: protein assay; summary of the method: as §2
[16] = target: T2, Dual specificity mitogen-activated protein kinase kinase 6 (Homo sapiens, UniProt P52564); assay: Inhibition of Mitogen activated protein kinase kinase 6; summary of the method: as §2
T2 sequence (P52564 whole entry): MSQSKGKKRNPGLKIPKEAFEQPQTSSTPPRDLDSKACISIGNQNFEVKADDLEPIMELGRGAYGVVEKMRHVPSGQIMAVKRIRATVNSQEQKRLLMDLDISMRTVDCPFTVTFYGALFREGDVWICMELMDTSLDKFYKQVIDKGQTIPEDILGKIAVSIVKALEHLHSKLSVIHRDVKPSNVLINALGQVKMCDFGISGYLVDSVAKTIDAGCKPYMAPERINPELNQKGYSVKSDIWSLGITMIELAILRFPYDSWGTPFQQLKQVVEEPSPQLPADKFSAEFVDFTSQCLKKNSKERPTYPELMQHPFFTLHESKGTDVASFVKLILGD

[17] = target: Dual specificity mitogen-activated protein kinase kinase 1 (Homo sapiens, UniProt Q02750); assay: Inhibition of Mitogen activated protein kinase kinase 1; summary of the method: as §2
Sequence of Dual specificity mitogen-activated protein kinase kinase 1 (Q02750 whole entry): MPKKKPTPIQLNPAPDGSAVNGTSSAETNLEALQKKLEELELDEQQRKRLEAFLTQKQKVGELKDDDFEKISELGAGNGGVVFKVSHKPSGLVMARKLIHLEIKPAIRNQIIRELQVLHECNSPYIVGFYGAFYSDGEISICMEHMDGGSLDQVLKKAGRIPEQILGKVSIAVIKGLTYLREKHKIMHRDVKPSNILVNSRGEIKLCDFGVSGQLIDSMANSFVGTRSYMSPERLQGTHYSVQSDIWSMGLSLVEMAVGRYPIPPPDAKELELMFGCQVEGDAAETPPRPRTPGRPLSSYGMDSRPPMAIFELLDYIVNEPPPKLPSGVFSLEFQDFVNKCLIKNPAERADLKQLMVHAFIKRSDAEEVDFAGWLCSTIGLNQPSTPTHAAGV

[18] = target: Platelet-derived growth factor receptor alpha (Homo sapiens, UniProt P16234); assay: Inhibition of PDGF receptor alpha autophosphorylation
Sequence of Platelet-derived growth factor receptor alpha (P16234 whole entry): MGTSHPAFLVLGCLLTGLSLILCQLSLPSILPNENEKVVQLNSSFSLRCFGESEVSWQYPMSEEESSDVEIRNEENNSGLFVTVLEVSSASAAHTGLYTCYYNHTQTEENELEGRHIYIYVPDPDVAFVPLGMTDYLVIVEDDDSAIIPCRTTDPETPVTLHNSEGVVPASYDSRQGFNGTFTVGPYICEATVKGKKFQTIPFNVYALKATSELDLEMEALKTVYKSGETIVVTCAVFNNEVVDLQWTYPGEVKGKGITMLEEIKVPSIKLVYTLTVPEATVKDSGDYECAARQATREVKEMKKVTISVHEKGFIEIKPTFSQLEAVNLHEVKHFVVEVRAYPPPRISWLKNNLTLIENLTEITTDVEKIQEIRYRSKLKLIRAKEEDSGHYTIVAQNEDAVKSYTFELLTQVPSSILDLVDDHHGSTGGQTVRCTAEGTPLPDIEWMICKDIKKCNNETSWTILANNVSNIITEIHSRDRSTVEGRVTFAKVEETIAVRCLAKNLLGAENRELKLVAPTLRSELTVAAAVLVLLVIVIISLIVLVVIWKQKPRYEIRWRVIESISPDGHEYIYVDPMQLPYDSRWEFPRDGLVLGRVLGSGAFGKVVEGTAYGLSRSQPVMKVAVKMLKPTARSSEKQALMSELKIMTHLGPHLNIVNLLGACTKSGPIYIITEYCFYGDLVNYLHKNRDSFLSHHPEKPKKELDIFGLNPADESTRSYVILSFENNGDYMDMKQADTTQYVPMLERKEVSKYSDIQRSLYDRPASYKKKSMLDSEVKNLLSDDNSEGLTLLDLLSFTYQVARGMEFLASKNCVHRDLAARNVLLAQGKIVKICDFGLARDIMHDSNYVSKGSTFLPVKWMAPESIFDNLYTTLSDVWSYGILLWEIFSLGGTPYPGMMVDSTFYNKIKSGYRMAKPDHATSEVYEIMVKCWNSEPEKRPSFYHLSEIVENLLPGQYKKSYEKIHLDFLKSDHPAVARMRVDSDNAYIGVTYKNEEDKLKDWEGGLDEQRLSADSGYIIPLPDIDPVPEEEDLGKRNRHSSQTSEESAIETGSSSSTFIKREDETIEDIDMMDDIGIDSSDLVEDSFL

[19] = Plasma concentration was determined after 8 hr at a dose 30 mg/kg administered orally to rat-3; assay type: ADME, organism-based; set-up: dose 30 mg/kg, route oral; conditions: po; summary of the method: as §1
[20] = target: Mitogen-activated protein kinase; ERK1/ERK2 (Homo sapiens, UniProt P27361+P28482); assay: Inhibition of Extracellular signal-regulated kinase (Erk); assay type: protein assay; summary of the method: as §2
[21] = target: T3, Receptor-type tyrosine-protein kinase FLT3 (Homo sapiens, UniProt P36888); assay: Inhibition of Flt3 autophosphorylation
T3 sequence (P36888 whole entry): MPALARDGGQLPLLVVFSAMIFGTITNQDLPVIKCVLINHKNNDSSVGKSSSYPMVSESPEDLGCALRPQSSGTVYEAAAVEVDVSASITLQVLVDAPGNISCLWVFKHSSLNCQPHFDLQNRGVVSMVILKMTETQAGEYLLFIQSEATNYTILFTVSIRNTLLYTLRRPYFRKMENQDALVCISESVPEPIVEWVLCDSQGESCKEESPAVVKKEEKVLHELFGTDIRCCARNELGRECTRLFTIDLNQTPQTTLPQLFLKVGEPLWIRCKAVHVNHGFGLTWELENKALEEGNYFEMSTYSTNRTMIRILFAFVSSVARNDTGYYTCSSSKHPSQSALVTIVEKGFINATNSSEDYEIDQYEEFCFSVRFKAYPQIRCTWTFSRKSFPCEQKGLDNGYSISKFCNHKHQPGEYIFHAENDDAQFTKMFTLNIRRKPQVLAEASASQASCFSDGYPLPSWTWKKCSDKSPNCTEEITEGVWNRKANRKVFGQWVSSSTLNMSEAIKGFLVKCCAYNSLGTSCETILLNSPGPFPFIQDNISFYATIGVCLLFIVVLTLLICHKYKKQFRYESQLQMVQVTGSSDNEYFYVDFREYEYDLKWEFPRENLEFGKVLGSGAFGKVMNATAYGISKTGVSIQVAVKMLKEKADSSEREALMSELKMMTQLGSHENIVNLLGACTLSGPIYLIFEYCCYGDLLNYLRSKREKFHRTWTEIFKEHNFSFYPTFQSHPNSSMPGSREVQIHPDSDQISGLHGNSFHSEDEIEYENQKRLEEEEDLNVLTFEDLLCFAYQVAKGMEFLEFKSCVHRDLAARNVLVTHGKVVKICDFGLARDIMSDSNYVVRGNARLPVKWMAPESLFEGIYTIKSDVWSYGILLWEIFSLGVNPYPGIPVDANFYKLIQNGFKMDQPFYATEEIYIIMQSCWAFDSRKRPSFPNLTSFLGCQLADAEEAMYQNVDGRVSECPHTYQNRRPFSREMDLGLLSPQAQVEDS

[22] = Plasma concentration was determined after 8 hr at a dose 30 mg/kg administered orally to rat-4; assay type: ADME, organism-based; set-up: dose 30 mg/kg, route oral; conditions: po; summary of the method: as §1
[23] = Plasma concentration was determined after 1 hr at a dose 30 mg/kg administered orally to rat-3; assay type: ADME, organism-based; set-up: dose 30 mg/kg, route oral; conditions: po; summary of the method: as §1

- pIC50 [1]: 7.00
- concentration at 1 h [2]: 2500 ng/mL
- concentration at 8 h [3]: 400 ng/mL
- concentration at 1 h [4]: 2300 ng/mL
- concentration at 8 h [5]: 500 ng/mL
Compound: COc1ccc(CNC(=S)N2CCN(c3ncnc4cc(OC)c(OC)cc34)CC2)cc1

- IC50 [6]: > 30 uM l-1
- IC50 [7]: > 200 uM l-1
- pIC50 [8]: < 4.52
- pIC50 [9]: < 4.52
- pIC50 [10]: < 4.52
- pIC50 [11]: < 4.52
- pIC50 [12]: < 4.52
- concentration at 1 h [13]: 8100 ng/mL
- IC50 [14]: > 30 uM l-1
- IC50 [15]: > 30 uM l-1
- pIC50 [16]: < 4.52
- pIC50 [17]: < 4.52
- pIC50 [18]: 6.62
- concentration at 8 h [19]: 1600 ng/mL
- IC50 [20]: > 30 uM l-1
- pIC50 [21]: < 4.52
- concentration at 8 h [22]: 900 ng/mL
- concentration at 1 h [23]: 5400 ng/mL
Compound: COc1cc2ncnc(N3CCN(/C(S)=N\Cc4ccccc4)CC3)c2cc1OC
